Folding enthalpy and Tm data for 38 sequences are collected here from the array DNA melting data of Ke et al. (doi:10.1101/2024.01.08.574731).

Series [1] can be described thus: folding enthalpy; higher = less favourable; fluorescence melt of hairpins on a sequencing array, two-state fit. As to conditions: sodium 0.088 M. In a few lines: (§1)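 On a sequenced MiSeq flow cell, library hairpins with annealed Cy3 and quencher oligos were imaged for Cy3 fluorescence in 2.5 °C steps up to 60 °C, in 50 mM Na-HEPES pH 8.0, 25 mM NaCl. Normalisation used pre-quench Cy3 and control constructs. Bootstrapped two-state fits gave melting temperature and folding enthalpy, combined by inverse variance across four replicates and with fitted temperatures raised by 9.35 °C to match UV melts.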

Series [2] can be described thus: melting temperature; fluorescence melt of hairpins on a sequencing array, two-state fit, raised by 9.35 °C to match UV melts. Particulars: sodium 0.088 M. In a few lines: as §1

In the case of GATCCGGTTTCGGATC ((((((....)))))), in series [1], the folding enthalpy is -44.2 kcal/mol. For the same sequence, in series [2], the Tm came to 59.5 °C.
Turning to GATCCGTAACCGGATC ((((((....)))))), the folding enthalpy in series [1] is -39.2 kcal/mol. In addition, the Tm in series [2] was found to be 55.7 °C.
Consider GATCCGTAAGCGGATC ((((((....)))))), for which the folding enthalpy in series [1] is -35.3 kcal/mol. Also, in series [2], the Tm was found to be 59.3 °C.
The like results for GATCCGTACTCGGATC ((((((....)))))) were, in that order, -37.9 kcal/mol and 58.7 °C.
Consider GATCCGTAGCGGATC ((((((...)))))), for which the folding enthalpy in series [1] is -35.6 kcal/mol. Besides, the Tm in series [2] was found to be 56 °C.
For the sequence GATCCGTAGGCGGATC ((((((....)))))), in series [1], the folding enthalpy was -41.3 kcal/mol. In series [2], the Tm came to 59.2 °C.
For GATCCGTAGTCGGATC ((((((....)))))), the folding enthalpy in series [1] was -36 kcal/mol. Also, the Tm in series [2] is 57 °C.
In the case of GATCCGTATACGGATC ((((((....)))))), the folding enthalpy in series [1] was -45.4 kcal/mol. In series [2], the Tm worked out at 62.1 °C.
GATCCGTATTCGGATC ((((((....)))))): the folding enthalpy in series [1] was -39.5 kcal/mol. Moreover, the Tm in series [2] stood at 58.7 °C.
The like results for GATCCGTCAACGGATC ((((((....)))))) were, in that order, -35.9 kcal/mol and 62 °C.
For GATCCGTCCTCGGATC ((((((....)))))) the same measures were -48.3 kcal/mol and 58 °C.
As to GATCCGTCTCCGGATC ((((((....)))))), the folding enthalpy in series [1] was -39.8 kcal/mol. For the same sequence, the Tm in series [2] amounted to 58.4 °C.
On to GATCCGTCTTCGGATC ((((((....)))))), for which, in series [1], the folding enthalpy was -40 kcal/mol. The Tm in series [2] amounted to 59.4 °C.
The like results for GATCCGTGAGCGGATC ((((((....)))))) were, in that order, -35.6 kcal/mol and 65.9 °C.
On to GATCCGTGCACGGATC ((((((....)))))), for which the folding enthalpy in series [1] was -40.3 kcal/mol. For the same sequence, in series [2], the Tm was 66.5 °C.
For the sequence GATCCGTGTACGGATC ((((((....)))))), the folding enthalpy in series [1] was -45 kcal/mol. Further, the Tm in series [2] was determined as 63.6 °C.
For GATCCGTGTGCGGATC ((((((....)))))) the same measures were -38.8 kcal/mol and 66.7 °C.
For GATCCGTGTTCGGATC ((((((....)))))) the same measures were -36.2 kcal/mol and 61.4 °C.
The like results for GATCCGTTACGGATC ((((((...)))))) were, in that order, -34.6 kcal/mol and 63.9 °C.
As for GATCCGTTGACGGATC ((((((....)))))), the folding enthalpy in series [1] was -39.1 kcal/mol. Further, the Tm in series [2] was 61.8 °C.
For GATCCGTTGCCGGATC ((((((....)))))) the same measures were -46.8 kcal/mol and 58.4 °C.
For GATCCGTTTGCGGATC ((((((....)))))), the folding enthalpy in series [1] is -37.7 kcal/mol. The Tm in series [2] was determined as 62.3 °C.
The like results for GATCCTAAAGAGGATC ((((((....)))))) were, in that order, -31.3 kcal/mol and 46.1 °C.
In the case of GATCCTAATCAGGATC ((((((....)))))), the folding enthalpy in series [1] was -38.6 kcal/mol. Besides, the Tm in series [2] amounted to 50.5 °C.
The like results for GATCCTACAGAGGATC ((((((....)))))) were, in that order, -29.6 kcal/mol and 50.4 °C.
For GATCCTAGACAGGATC ((((((....)))))) the same measures were -36.5 kcal/mol and 50.4 °C.
For GATCCTATAAGGATC ((((((...)))))) the same measures were -37.8 kcal/mol and 55.2 °C.
In the case of GATCCTATCGAGGATC ((((((....)))))), in series [1], the folding enthalpy is -27.1 kcal/mol. The Tm in series [2] is 51.9 °C.
As to GATCCTATGAGGATC ((((((...)))))), the folding enthalpy in series [1] was -34.7 kcal/mol. For the same sequence, the Tm in series [2] turned out to be 53.7 °C.
For GATCCTATGTAGGATC ((((((....)))))) the same measures were -34.9 kcal/mol and 54.5 °C.
The like results for GATCCTCAAAAGGATC ((((((....)))))) were, in that order, -32.5 kcal/mol and 51.3 °C.
For GATCCTCACCAGGATC ((((((....)))))) the same measures were -38.6 kcal/mol and 50.9 °C.
Consider GATCCTCACGAGGATC ((((((....)))))), for which the folding enthalpy in series [1] is -43.3 kcal/mol. For the same sequence, in series [2], the Tm came out at 54.8 °C.
On to GATCCTCAGAAGGATC ((((((....)))))), for which the folding enthalpy in series [1] is -35.3 kcal/mol. For the same sequence, in series [2], the Tm is 51 °C.
For GATCCTCATAAGGATC ((((((....)))))) the same measures were -34.4 kcal/mol and 52.6 °C.
For GATCCTCATGAGGATC ((((((....)))))), the folding enthalpy in series [1] is -41.1 kcal/mol. In addition, the Tm in series [2] is 58.4 °C.
Consider GATCCTCCACAGGATC ((((((....)))))), for which the folding enthalpy in series [1] is -36 kcal/mol. Also, the Tm in series [2] worked out at 50.8 °C.
Turning to GATCCTCCCAGGATC ((((((...)))))), in series [1], the folding enthalpy was -35.8 kcal/mol. Further, the Tm in series [2] is 55.7 °C.
